Legend:
[1] = tested on: anti-efpeglenatide antibodies; assay: Repeated-dose study: immunogenicity, bridging ELISA; format: in vivo, human; settings: the four patients with antibodies at baseline
Method in brief: (§1)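 Adults aged 18–65 with T2D on stable metformin for ≥3 months, HbA1c 7–10%. Randomized 3:1 to s.c. test compound or placebo with no titration, in six cohorts of 12. Doses were 1, 2 or 4 mg weekly for 8 weeks, or 8, 12 or 16 mg monthly for 9 weeks; follow-up to week 13. Assessments covered AEs, vital signs, 12-lead ECG, clinical laboratory measures, immunogenicity and physical examination. Analysed in the safety set by treatment actually received.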

[2] = tested on: GLP‐1 receptor; settings: in vitro; compared with other GLP‐1RAs; cited from earlier work
[3] = tested on: patients with T2D; assay: Single-dose study: pharmacodynamics; format: in vivo, human; settings: single dose 2–8 μg/kg
Method in brief: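 Pharmacodynamics were assessed from 24-hour glucose profiles, including fasting and postprandial plasma glucose, reported as absolute change from baseline. The PD set comprised all treated patients.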

[4] = Single-dose study: serum pharmacokinetics of efpeglenatide; format: in vivo, human; settings: T2D patients, serum ELISA; for tmax: median (min–max)
Method in brief: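 Single s.c. dose (2–100 μg/kg) in T2D patients. Serum concentration–time data were used to derive tmax, terminal t1/2, observed Cmax, AUC(0–last) and AUC(0–inf). Values are geometric mean (%CV of arithmetic mean); tmax is median (min, max). Dose proportionality was explored on log-transformed Cmax and AUC. The PK set comprised dosed patients with sufficient concentration data.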

[5] = tested on: anti-efpeglenatide antibodies; assay: Single-dose study: immunogenicity, bridging ELISA; format: in vivo, human; settings: serum, pre-dose, days 28 and 49, follow-up
Method in brief: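 First-in-patient dose escalation in eight cohorts of six T2D patients: single s.c. injection of 2–100 μg/kg test compound or placebo (5:1). Patients were 18–75 years, BMI 25–40 kg/m², HbA1c 6–10%, with a 14-day washout of glucose-lowering drugs before dosing. Immunogenicity was a secondary objective.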

[6] = tested on: GLP‐1 receptor; settings: in vitro; compared with other GLP‐1RAs; cited from earlier work; remark: listed apart in the source
[7] = Repeated-dose study: serum pharmacokinetics of efpeglenatide; format: in vivo, human; settings: mean (SD); for Accumulation ratio: AUC0–τ last dose / AUC0–τ first dose; for PTR (peak‐to‐trough ratio): Cmax/Cmin
Method in brief: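 T2D patients on metformin received s.c. doses weekly (168 h interval, eight injections) or monthly (672 h interval, three injections). PK set, grouped by the most recent treatment received. Accumulation ratio was AUC0–τ of the last dose over AUC0–τ of the first dose. Peak-to-trough ratio was Cmax/Cmin. t1/2 was the terminal elimination half-life.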

[8] = tested on: patients with T2D; assay: Single-dose study: safety and tolerability; format: in vivo, human
Method in brief: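 Single ascending s.c. doses of 2–100 μg/kg or placebo (5:1) were given to T2D patients after a 14-day washout of glucose-lowering drugs. Safety assessments covered AE recording, vital signs, 12-lead ECG, clinical laboratory measures and physical examination. The safety set included all patients receiving any study drug.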

[9] = tested on: patients with T2D; assay: Repeated-dose study: safety and tolerability; format: in vivo, human
Method in brief: as §1

[10] = tested on: patients with T2D; assay: Repeated-dose study: pharmacodynamics/efficacy; format: in vivo, human
Method in brief: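 Multiple-ascending-dose trial in adults with T2D on stable metformin: s.c. doses weekly (1, 2, 4 mg; 8 weeks) or monthly (8, 12, 16 mg; 9 weeks), placebo 3:1, no titration. Primary endpoint was HbA1c change from baseline to […]. Full analysis set by randomized treatment. LS means came from ANCOVA with cohort as main effect and baseline as covariate. Each dose was tested against placebo within its regimen, two-sided at 5%, unadjusted.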

[11] = single s.c. dose 2 μg/kg, geometric mean (%CV)
[12] = single s.c. dose 4 μg/kg, geometric mean (%CV)
[13] = single s.c. dose 8 μg/kg, geometric mean (%CV)
[14] = single s.c. dose 14 μg/kg, geometric mean (%CV)
[15] = single s.c. dose 20 μg/kg, geometric mean (%CV)
[16] = single s.c. dose 40 μg/kg, geometric mean (%CV)
[17] = single s.c. dose 60 μg/kg, geometric mean (%CV)
[18] = single s.c. dose 100 μg/kg, geometric mean (%CV)

efpeglenatide
treatment‐emergent or treatment‐induced antibodies [1]: none | dissociation from the GLP‐1 receptor [2]: faster dissociation | changes in PPG [3]: No notable changes | reductions in FPG from baseline over 2 weeks ([3]; compared with the higher doses, data not shown): smaller than those observed for the higher doses | AUC(0–last) [4, 11]: 2913 (19) ng h/mL | Cmax [4, 11]: 10.4 (11) ng/mL | tmax ([4]; single s.c. dose 2 μg/kg): 144.00 (72.06–216.76) h | AUC(0–inf) [4, 12]: 9060 (12) ng h/mL | AUC(0–last) [4, 12]: 7911 (12) ng h/mL | Cmax [4, 12]: 25.7 (16) ng/mL | t1/2 [4, 12]: 144 (10) h | tmax ([4]; single s.c. dose 4 μg/kg): 72.06 (72.00–216.80) h | Cmax [4, 13]: 45.1 (5) ng/mL | t1/2 [4, 13]: 147 (19) h | tmax ([4]; single s.c. dose 8 μg/kg): 72.06 (72.00–144.00) h | Cmax [4, 14]: 80.3 (28) ng/mL | t1/2 [4, 14]: 135 (8) h | tmax ([4]; single s.c. dose 14 μg/kg): 144.00 (72.00–216.76) h | Cmax [4, 15]: 102 (6) ng/mL | t1/2 [4, 15]: 147 (6) h | tmax ([4]; single s.c. dose 20 μg/kg): 144.00 (72.00–216.78) h | Cmax [4, 16]: 202 (14) ng/mL | t1/2 [4, 16]: 141 (10) h | tmax ([4]; single s.c. dose 40 μg/kg): 144.00 (72.00–216.78) h | Cmax [4, 17]: 349 (13) ng/mL | t1/2 [4, 17]: 154 (9) h | tmax ([4]; single s.c. dose 60 μg/kg): 72.00 (72.00–144.00) h | Cmax [4, 18]: 643 (12) ng/mL | t1/2 [4, 18]: 180 (12) h | tmax ([4]; single s.c. dose 100 μg/kg): 72.00 (72.00–216.90) h | development of anti‐efpeglenatide antibodies [5]: No patient | receptor internalization [6]: reduced receptor internalization | Accumulation ratio ([7]; 1 mg once weekly s.c., τ 168 h): 3.49 (2.16) | PTR (peak‐to‐trough ratio) ([7]; 1 mg once weekly s.c.): 1.40 (0.49) | Accumulation ratio ([7]; 2 mg once weekly s.c., τ 168 h): 3.51 (0.68) | PTR (peak‐to‐trough ratio) ([7]; 2 mg once weekly s.c.): 1.42 (0.21) | Accumulation ratio ([7]; 4 mg once weekly s.c., τ 168 h): 3.71 (1.87) | PTR (peak‐to‐trough ratio) ([7]; 4 mg once weekly s.c.): 1.32 (0.12) | Accumulation ratio ([7]; 8 mg once monthly s.c., τ 672 h): 1.07 (0.10) | PTR (peak‐to‐trough ratio) ([7]; 8 mg once monthly s.c.): 10.35 (7.28) | PTR (peak‐to‐trough ratio) ([7]; 12 mg once monthly s.c.): 5.86 (1.10) | PTR (peak‐to‐trough ratio) ([7]; 16 mg once monthly s.c.): 12.94 (7.55) | deaths or serious AEs [8]: no deaths or serious AEs | arrhythmia or ECG changes due to QTc prolongation or conduction disorders ([8]; 12‐lead ECG): no signs of arrhythmia or ECG changes | hypoglycaemia or pancreatitis reported as AEs ([8]; any treatment group): No incidences | dose-escalation stopping criteria ([9]; 16 mg once monthly cohort, more than three patients with moderate vomiting): reached the predefined stopping criteria for dose escalation | pancreatic injury ([9]; any patient receiving efpeglenatide, repeated-dose study): no cases of pancreatic injury | haematological, serum chemistry or urine analysis variables ([9]; any treatment group, repeated-dose study): no significant change from baseline | LS mean change in HbA1c compared with placebo ([10]; 8 mg once monthly, day 57, P = 0.006): statistically significant LS mean decreases | LS mean change in HbA1c compared with placebo ([10]; 12 mg once monthly, day 57, P = 0.015): statistically significant LS mean decreases | LS mean change in HbA1c compared with placebo ([10]; 16 mg once monthly, day 57): not statistically significant | LS mean change in HbA1c compared with placebo ([10]; all once‐monthly dose groups (8, 12, 16 mg), day 29, P ≤0.047 for all, ANCOVA): significant decreases | LS mean change in HbA1c compared with placebo ([10]; each once‐weekly dose group (1, 2, 4 mg), day 29, P ≤0.003 for all, ANCOVA): Significant decreases | LS mean change in HbA1c compared with placebo ([10]; each once‐weekly dose group (1, 2, 4 mg), day 57, P ≤0.021 for all, ANCOVA): Significant decreases

— PMC7383501 (Diabetes, Obesity & Metabolism, 2020)
